Measurements collected from several papers.
Lines come from different studies, so protocols differ.
Target: Casein kinase I isoform alpha-like (CSNK1A1L, Homo sapiens, UniProt Q8N752)
One construct used (Q8N752 1-337): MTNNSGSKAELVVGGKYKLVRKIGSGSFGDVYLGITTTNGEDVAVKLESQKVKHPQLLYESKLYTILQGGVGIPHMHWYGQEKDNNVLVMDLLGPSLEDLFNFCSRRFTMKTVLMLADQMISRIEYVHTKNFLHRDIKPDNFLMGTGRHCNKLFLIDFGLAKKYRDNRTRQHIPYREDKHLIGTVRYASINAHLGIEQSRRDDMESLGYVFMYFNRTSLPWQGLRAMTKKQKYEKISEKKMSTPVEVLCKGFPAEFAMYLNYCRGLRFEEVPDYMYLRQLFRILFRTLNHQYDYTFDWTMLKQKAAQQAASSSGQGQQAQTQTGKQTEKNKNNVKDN

| SMILES | read-out | method | tested at | remaining binding [%] |
| --- | --- | --- | --- | --- |
| CCC(=N\O)/C(C)=C/c1ccc(F)cc1 | cell-free assay | competition with immobilised ligand | 1 µM | 78 |
| C[C@@H](c1ccc(-n2cnc3c(N)ncnc32)cc1)N1CCc2nn(C)c(Cc3ccccc3)c2C1=O | binding | competition with immobilised ligand | 0.1 µM | 91 |
| COc1cnc(Nc2cccc(S(N)(=O)=O)c2)nc1N1CCN(c2ccccc2)C(=O)C1 | binding | competition with immobilised ligand | 1 µM | 100 |
| FC(F)(F)Oc1cccc(-c2cnc3ccc(-c4ccncc4)nn23)c1 | cell-free assay | competition with immobilised ligand | 5 µM | 90 |
| CC(C)CC(=O)N1CCc2nc(-c3ccc(Br)cc3)nc(N(C)Cc3ccccc3)c2C1 | cell-free assay | competition with immobilised ligand | 0.1 µM | 100 |
| N[C@H]1CCN(c2nccc(-c3cnn4ncccc34)n2)C1 | binding | – | 1 µM | 100 |
| CNC(=O)Nc1ccc2c(c1)CC[C@@]21OC(=O)N(CC(=O)N(Cc2ccc(F)cc2)[C@@H](C)C(F)(F)F)C1=O | cell-free assay | competition with immobilised ligand | 1 µM | 88 |
| CN(C)c1ncc(F)c(-c2cnn3ncccc23)n1 | binding | – | 1 µM | 100 |
| N#Cc1ccc(Nc2ccc3[nH]c(=O)[nH]c3c2)c(Cl)c1 | cell-free assay | competition with immobilised ligand | 1 µM | 100 |
| O=C(NCC1CCOCC1)c1n[nH]cc1NC(=O)c1c(F)cccc1F | binding | competition with immobilised ligand | 1 µM | 85 |
| O=C(NCCCN1CCOCC1)c1ccc(Nc2ncc(Cl)c(-c3ccc(Cl)s3)n2)cc1 | binding | competition with immobilised ligand | 1 µM | 100 |
| CN(CCCC(F)(F)F)c1nccc(-c2cnn3ncccc23)n1 | binding | – | 1 µM | 91 |
| CNCc1ccccc1-c1csc([C@@H](C)Nc2nc(C)nc3cc(OC)c(OC)cc23)c1 | cell-free assay | competition with immobilised ligand | 1 µM | 100 |
| CN(c1nccc(-c2cnn3ncccc23)n1)C1CC1 | binding | – | 1 µM | 100 |
| COc1cnc(Nc2cccc(S(N)(=O)=O)c2)nc1N1CCN(c2ccccc2)CC1 | binding | competition with immobilised ligand | 1 µM | 96 |
| O=C(c1ccc(Nc2nccc(-c3cc4ccccc4s3)n2)cc1)N1CCC(N2CCCC2)CC1 | binding | competition with immobilised ligand | 1 µM | 98 |
| C[C@H]1CCN(c2nccc(-c3cnn4ncccc34)n2)C1 | binding | – | 1 µM | 100 |
| CCCOc1ccc([C@@H]2[C@@H](C(=O)O)[C@H](c3ccc4c(c3)OCO4)CN2CC(=O)Nc2c(CC)cccc2CC)cc1 | cell-free assay | competition with immobilised ligand | 1 µM | 94 |
| Nc1ncc2c(n1)-c1c([nH]c3ccc(C#CC4CC4)cc13)CCCC2 | binding | competition with immobilised ligand | 1 µM | 99 |
| CN(C)c1nccc(-c2cnn3ncccc23)n1 | binding | – | 1 µM | 98 |
| O=C(NCCCN1CCOCC1)c1ccc(Nc2nccc(-c3cc4ccccc4s3)n2)cc1 | binding | competition with immobilised ligand | 1 µM | 91 |
